# In PMC6605687 (The Journal of General Physiology, 2019):
# Substitutions are numbered along the chain they refer to.
# Experiments:
# Type in all cases: cell-based
# [1] = molecular target: T1, rat P2X2 receptor (rP2X2R) WT (Rattus norvegicus, UniProt P49653)
# T1 sequence (P49653 1-472): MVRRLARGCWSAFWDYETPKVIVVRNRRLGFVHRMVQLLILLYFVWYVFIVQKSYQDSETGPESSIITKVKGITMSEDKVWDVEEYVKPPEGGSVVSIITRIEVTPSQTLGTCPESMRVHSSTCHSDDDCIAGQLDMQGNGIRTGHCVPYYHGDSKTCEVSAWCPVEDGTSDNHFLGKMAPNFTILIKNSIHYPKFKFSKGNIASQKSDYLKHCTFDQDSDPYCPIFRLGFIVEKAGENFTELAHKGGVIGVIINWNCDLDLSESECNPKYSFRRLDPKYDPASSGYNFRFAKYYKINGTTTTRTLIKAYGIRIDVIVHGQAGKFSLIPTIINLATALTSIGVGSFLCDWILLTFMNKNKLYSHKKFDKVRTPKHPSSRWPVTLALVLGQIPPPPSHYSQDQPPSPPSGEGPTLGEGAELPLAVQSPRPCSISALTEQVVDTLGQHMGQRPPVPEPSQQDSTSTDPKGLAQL
# Method in brief: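 Collagenase-digested Xenopus oocytes were injected with WT rP2X2 mRNA (30 ng) and kept in L-15 at 18°C. Two-electrode voltage clamp was done 1–2 days later at −40 mV in ND96 (pH 7.4). Agonists were freshly dissolved in ND96 at pH 7.4. Responses were normalised to 1 mM ATP current in the same cell, and Hill fits gave EC50 and nH. Relative efficacy is the agonist maximal current versus 1 mM ATP. Results are mean ± SEM, compared by one-way ANOVA with Dunnett's test.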
# rP2X2 Lys188Arg = molecular target: T2, rP2X2 Lys188Arg (Rattus norvegicus, UniProt P49653, K188R); test: Two-electrode voltage clamp, oocytes expressing rP2X2 Lys188Arg
# T2 sequence (P49653 1-472 K188R): T1 sequence (P49653 1-472) with K188R
# Method in brief: (§1)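 Mutations were made by site-directed mutagenesis. Xenopus oocytes were injected with rP2X2 mRNA and incubated in L-15 at 18°C. Two-electrode voltage clamp was done 1–2 days later at −40 mV under ND96 perfusion (pH 7.4). ATP concentration-response currents were normalised and fitted to a one-component Hill equation for EC50 and Hill coefficient. Results are mean ± SEM, tested by one-way ANOVA with Dunnett's test against WT.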
# rP2X2 Arg290Gln = molecular target: T3, rP2X2 Arg290Gln (Rattus norvegicus, UniProt P49653, R290Q); test: Two-electrode voltage clamp, oocytes expressing rP2X2 Arg290Gln
# T3 sequence (P49653 1-472 R290Q): T1 sequence (P49653 1-472) with R290Q
# Method in brief: as §1
structure (smiles),measurement,setting,value
"Nc1ncnc2c1ncn2[C@@H]1O[C@H](COP(=O)(O)OP(=O)(O)OP(=O)(O)O)[C@@H](O)[C@H]1O [ATP, Adenosine 5′-triphosphate]",EC50,[1],32 ± 4 µM
same,EC50,rP2X2 Lys188Arg,57 ± 8 µM
same,EC50,rP2X2 Arg290Gln,4900 µM
